Test results published in publication PMC4857052 (Molecular pharmacology, 2012).
One block for each compound: values may come before it.

Assays:
TbU1 = details: procyclic forms (PCF), NE = no effect on uptake at concentration indicated, ref De Koning and Jarvis (1998), Papageorgiou et al. (2005), Gudin et al. (2006), cited from earlier work; for Ki: read-out: Ki, U1
[1] = test system: T. b. brucei bloodstream forms strain 427 WT; assay: Alamar blue drug sensitivity assay, wild-type; assay type: cell-based, Trypanosoma brucei brucei; details: for effect on bloodstream trypanosomes (in words): Alamar blue viability assay
Outline: (§1)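 Bloodstream-form T. b. brucei s427 grown in HMI-9 with 10% FBS at 37°C under 5% CO2. Resistant lines were made by months of stepwise-increasing exposure to the analog, then cloned by limiting dilution. Viability was read by resazurin (Alamar blue) reduction. Thymidine rescue was tested by adding 100 μM thymidine.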

[2] = test system: P1-type nucleoside transporter; assay: [3H]-inosine uptake in bloodstream forms; assay type: cell-based, Trypanosoma brucei brucei; details: read-out: Km of inosine uptake; n = 3
Outline: (§2)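 Log-phase cells were washed into HEPES/bicarbonate glucose buffer (pH 7.3) at 1 × 10^8/ml and mixed with an equal volume of [3H]-permeant, with or without unlabeled competitor, at ambient temperature. Uptake was stopped with ice-cold buffer containing saturating unlabeled permeant, then cells were spun through oil. Counts were corrected for nonspecific binding and Km, Vmax and Ki obtained by curve fitting. Runs were in triplicate. Thymidine: 10 μM label, 15 min. Orotic acid: 10 min.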

[3] = test system: T. b. brucei bloodstream forms; assay: Uptake of other radiolabeled pyrimidines by wild-type bloodstream forms; assay type: cell-based, Trypanosoma brucei brucei; details: over 15 min; 2.5 μM [3H]-2′-deoxycytidine, 0.25 μM [3H]-cytosine, 1 μM [3H]-thymine
TbU3 = assay: [3H]-2′deoxyuridine transport in bloodstream forms; assay type: cell-based, Trypanosoma brucei brucei
TbU3 uracil transporter = assay: [3H]-uracil transport in bloodstream forms; assay type: cell-based, Trypanosoma brucei brucei; details: read-out: Km, U3; bloodstream forms (BSF); Km of the permeant itself
[4] = test system: s427WT T. b. brucei bloodstream forms; assay: Kinetic parameters of pyrimidine transport in wild-type bloodstream forms; assay type: cell-based, Trypanosoma brucei brucei; details: [3H]-permeant; strain s427WT
Outline: as §2

5FOARes T. b. brucei = assay: Alamar blue drug sensitivity assay, 5FOARes; assay type: cell-based, Trypanosoma brucei brucei
Outline: as §1

5F-2′dURes T. b. brucei = assay: Alamar blue drug sensitivity assay, 5F-2′dURes; assay type: cell-based, Trypanosoma brucei brucei
Outline: as §1

5FURes T. b. brucei = assay: Alamar blue drug sensitivity assay, 5FURes; assay type: cell-based, Trypanosoma brucei brucei
Outline: as §1

[5] = resistance factor: IC50(resistant clone)/IC50(WT)

Compound: O=C1C=CNC(=O)C1 [3-Deazauracil]
Ki (TbU1): > 2500 µM

Compound: O=c1[nH]c(=O)c2[nH]c(=O)[nH]c2[nH]1 [Uric acid]
Ki, U1 (TbU1): NE, 1000

Compound: O=c1[nH]c(=S)ccn1[C@@H]1O[C@H](CO)[C@@H](O)[C@H]1O [4-thiouridine]
effect on bloodstream trypanosomes (in words) [1]: no effect up to at least 1 mM

Compound: Nc1ncnc2c1ncn2[C@@H]1O[C@H](CO)[C@@H](O)[C@H]1O [Adenosine]
Ki, U1 (TbU1): NE, 1000

Compound: O=C1CCNC(=O)N1 [5,6-Dihydrouracil]
Ki (TbU1): 830 ± 200 µM

Km [2]: 0.89 ± 0.15 µM
Compound: O=c1[nH]cnc2c1ncn2[C@@H]1O[C@H](CO)[C@@H](O)[C@H]1O [Inosine]
Ki, U1 (TbU1): NE, 1000

Compound: Nc1cc[nH]c(=O)n1 [Cytosine]
Ki, U1 (TbU1): NE, 1000
accumulation of radiolabeled permeant (in words) [3]: did not detectably accumulate

Km (TbU3 uracil transporter): 810 ± 130 µM
Km [4]: 810 ± 310 µM
Compound: O=c1ccn([C@H]2C[C@H](O)[C@@H](CO)O2)c(=O)[nH]1 [2’Deoxyuridine, 2′-deoxyuridine]
rate of [3H]-2′deoxyuridine uptake (TbU3; 0.5 μM [3H]-2′deoxyuridine): 0.00045 pmol (10^7 cells)^−1s^−1
rate of [3H]-2′deoxyuridine transport (TbU3; 5 μM [3H]-2′deoxyuridine, linear over 4 min): 0.0051 ± 0.0003 pmol/10^7 cells/s
inhibition of [3H]-2′deoxyuridine transport by unlabeled 2′-deoxyuridine (TbU3; 5 μM label, 2.5 mM unlabeled): 76%
Vmax [4]: 1.3 ± 0.7 pmol (10^7 cells)^−1s^−1

Compound: N=C(N)c1ccc(OCCCCCOc2ccc(C(=N)N)cc2)cc1 [Pentamidine]
EC50 (5FOARes T. b. brucei; Trypanosoma brucei, read-out: EC50, 5FOARes, Mean): 0.017 µM
RF, 5FOARes (5FOARes T. b. brucei; [5]): 2.2
EC50 (5F-2′dURes T. b. brucei; Trypanosoma brucei, read-out: EC50, 5F-2′dURes, Mean): 0.0079 µM
RF, 5F-2′dURes (5F-2′dURes T. b. brucei; [5]): 1.0
EC50 ([1]; Trypanosoma brucei, read-out: EC50, WT, Mean, Alamar blue assay, wild-type sensitive control strain): 0.0078 µM
EC50 (5FURes T. b. brucei; Trypanosoma brucei, read-out: EC50, 5FURes, Mean): 0.0073 µM
RF, 5FURes (5FURes T. b. brucei; [5]): 0.94

Compound: O=c1nccc[nH]1 [2-Pyrimidone]
Ki (TbU1): 5400 ± 1300 µM

Compound: O=c1ccn([C@@H]2O[C@H](CO)C[C@H]2O)c(=O)[nH]1 [3′-deoxyuridine]
effect on bloodstream trypanosomes (in words) [1]: no effect up to at least 1 mM

Compound: O=c1cc[nH]c(=S)[nH]1 [2-Thiouracil]
Ki (TbU1): 640 ± 110 µM

Compound: O=c1ccnc[nH]1 [4(3H)Pyrimidone]
Ki (TbU1): 1670 ± 180 µM

Compound: C[C@H]1O[C@@H](n2cc(F)c(=O)[nH]c2=O)[C@H](O)[C@@H]1O [5-fluoro-5′deoxyuridine]
effect on bloodstream trypanosomes (in words) [1]: no effect up to at least 1 mM

Compound: Cn1c(=O)cc[nH]c1=O [3-Methyluracil]
Ki (TbU1): 1620 ± 350 µM

Compound: Cc1cc(=O)[nH]c(=O)[nH]1 [6-Methyluracil]
Ki (TbU1): > 2500 µM

Compound: O=c1ccn([C@@H]2O[C@H](CO)[C@@H](O)[C@H]2O)c(=S)[nH]1 [2-thiouridine]
effect on bloodstream trypanosomes (in words) [1]: no effect up to at least 1 mM

Compound: Nc1nc2nc[nH]c2c(=O)[nH]1 [Guanine]
Ki (TbU1): > 25 µM

Compound: O=c1[nH]cc([N+](=O)[O-])c(=O)[nH]1 [5-Nitrouracil]
Ki, U1 (TbU1): NE, 1000

Compound: Nc1nc(=O)n([C@@H]2O[C@H](CO)[C@@H](O)[C@H]2O)cc1F [5-fluorocytidine]
effect on bloodstream trypanosomes (in words) [1]: no effect up to at least 1 mM

Compound: Cc1cn([C@H]2CC[C@@H](CO)O2)c(=O)[nH]c1=O [3′-deoxythymidine]
effect on bloodstream trypanosomes (in words) [1]: no effect up to at least 1 mM
